Test system: MS2 coat protein
Assay: apparent Kd, MS2 coat protein; higher = weaker binding; RNA-MaP array; FMN 200 µM where present
Procedure, shortened: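 The apparent Kd comes from binding curves fitted cluster by cluster, filtered, and summarised as a median. Those curves followed SNAP-549-labelled MS2 coat protein from 0.7 or 1.5 nM, doubling to 3 µM, on Illumina sequencing-chip clusters where stalled E. coli RNA polymerase had transcribed the designs, without and then with constant ligand. The buffer was 100 mM Tris-HCl pH 7.5, 80 mM KCl, 4 mM MgCl2, BSA, DTT, yeast tRNA and Tween-20, and green signal was normalised to red-channel RNA signal and control-cluster median Fmax.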

[1] = designed as: OFF switch for flavin mononucleotide, no ligand
[2] = ligand present: flavin mononucleotide, designed as: OFF switch for flavin mononucleotide
[3] = designed as: ON switch for flavin mononucleotide, no ligand
[4] = ligand present: flavin mononucleotide, designed as: ON switch for flavin mononucleotide

Sequence	apparent Kd [1] [nM]	apparent Kd [2] [nM]	apparent Kd [3] [nM]	apparent Kd [4] [nM]
CAAUUUAUAACAGGAUAUGUAUUACAAAAGUUAAUAGAAGGGUUUAAUACAUGAGGAUCACCCAUGUCAUGUGUCAUAAUUACC	36.7	29.6	–	–
AAAAUACAUGAGGAUCACCCAUGUUAGGAUAUCCAAGGUCUAACCCUCAGGGUUAGACGGAGAAGGGAUGUGGU	60.8	61.6	–	–
AAACGGGCAGGAUAUGCGUACUCACGGGAAAACUGAAUGGUACAUGAGGAUCACCCAUGUAGAAGGGCUUAAAA	53.5	46.1	–	–
CCGGCUGCUGUGAGGAUAUGCCUGUGGGUGCGCGGGCAGAAGGCACAUGAGGAUCACCCAUGUCCUGCGGUCCC	25.7	50.6	–	–
GCAUGCGUUCGAGGAUAUCGGUGAGAAACGGAACGAGAAGGCGAUCGAAUGUCUCAUCUUAUGAACAUGAGGAUCACCCAUGUA	–	–	299	83.2
UUAUGUGUUGUAGGAUAUCAUUAGAUUUGUAAUUUAAUUGUAAUUUACAUAUGAGAAGGACAUUUACAUGAGGAUCACCCAUGU	12.5	9.6	–	–
GACUUGGCUACAUGAGGAUCACCCAUGUUUGACUGGAUCGAUUAGGAUAUAGUGAUUUGCAACAAUUAGAAGGGAUGUUUACGG	–	–	23	28.8
UCAUAUAUACAAGGAUAUCAAUUAUAUACACAUCCUACAUGAGGAUCACCCAUGUUUUAUUUUUUUGAGAAGGUGUAUUGUCGG	–	–	24.1	32.1
GGCAUGUGGGCAGGAUAUAACUCGGUCUCUAGGUUAGAAGGGCCACACAUGAGGAUCACCCAUGUCGACCAGGCAGUCCUCCCU	26.2	60.5	–	–
UUGGACGUCGUAGGAUAUGUAGGAUAUUCCUACAUGAGGAUCACCCAUGUUGACAUGGAAGAAGGACAGAAGGACUAUGUCCAU	–	–	195	8.53
CCGGCUUAGGAGGAUAUGGGAGUCGAUAGACACCCAGAAGGCCUAACAUGAGGAUCACCCAUGUGUCCUACCGG	23.4	109	–	–
UAAACAUGAGGAUCACCCAUGUUAUGAUCGGUUGAUGAAAGUGAGGAUAUACUUAAUUUUAUGGAGUAGAAGGCACUGGGUUCU	–	–	23.1	28.6
UGUUGUAUUACAGGAUAUCUAUUAGUUUGAUUUAGAGAAGGGUAUUCACAUGAGGAUCACCCAUGUAUAUACGAGGAAGUUGUG	–	–	57.8	57.9
AAUUUACAGGGAGGAUAUACAUGAGGAUCACCCAUGUAAUCAUAUGAUAUUUCUUUUGUAUGAGUGUAGAAGGCCCAACUACCA	9.96	8.87	–	–
UCAUUAUAAAUCCAUCAUAACUACAUGAGGAUCACCCAUGUGCAGGAUAUCGAUUUUUUAACUUUCGAGAAGGGCAAUUACAGA	37.6	96.1	–	–
CAUUUACAUGAGGAUCACCCAUGUUCUGGCGGGUCAGGAUAUAGAUCGGAUGCGUUCUGUCUAGAAGGGACAUGUU	–	–	72	35.6
UGUGUCUGUAGAGGAUAUCCGGGCGUUCUGCUAGGAGAAGGCUGCAACACAUGAGGAUCACCCAUGUAGGUUGUGUCUCUCUAC	4.82	9.87	–	–
GUUAAGGUAGGAUAUACGAUAAUAUAGGGUAGAUAUAGAACACAUGAGGAUCACCCAUGUAGAAGGACCAAUUG	29.5	88.9	–	–
AAAUCGUCAGGAUAUGCAUGUAAUUGUUACAUUUCUCCGUUGCAGAAGGGACAUGAGGAUCACCCAUGUAAGUC	31.2	29.2	–	–
GGUUGACAAAGUCAACCUAAACGAACAUGAGGAUCACCCAUGUAGGAUAUGCUACUCAAAGAGUAGCAGAAGGACAUGUGCCUU	37.6	273	–	–
UUAUUAUGUGUAGGAUAUGCAUAUUAUGAUUAUGCAGAAGGACAUGAGGAUCACCCAUGUAUAUUAUUAUUAUAUAUUAUAUAU	13.3	21.1	–	–
CUUUUGUGAGGAUAUUUGUAGUAAAUAAAUAAAAUUACUACUGAGAAGGCACAUGAGGAUCACCCAUGUUCCUC	24.3	156	–	–
GGAUGAGAAACUCAUCCAAUACGAACAUGAGGAUCACCCAUGUAGGAUAUGCUACUCAAAGAGUAGCAGAAGGACAUGUGUCUU	27.4	159	–	–
GUUUGACAUGAGGAUCACCCAUGUGAGGAUAUACGAGUAGCUGCUAGGUAGUUAGUAUGUAGAAGGUGCGUGUU	75.6	71	–	–
AGCUGUGGCCGAGGAUAUCUAUCCAAAAUAACCGAAAUAUAAUCGGACAUGAGGAUCACCCAUGUAGAGAAGGCGGUCUCAGCA	24.3	37	–	–
AAGUAGAUCCGAGGAUAUACAAACCGGAAACGGUACAUGAGGAUCACCCAUGUAGAAGGCGGAUCUACAGGUACUAAAGUACCA	5.33	8.68	–	–
CAGCUACCCAGUAUGGGUAUUUGUACAGAAGGCCAGGUACAUGAGGAUCACCCAUGUAAAGAUAUGGAGGAUAUGUUAGUGUAU	–	–	22.1	6.86
UUGGACGUCGUAGGAUAUGUAGGAUAUUCCUACAUGAGGAUCACCCAUGUAGACAUGGAAGAAGGACAGAAGGACGAUGUCCAU	–	–	25.9	4.79
